Results pooled from the literature.
Each line is one published result; the experiments were not run side by side.
Target: Cyclin-dependent kinase 13 (CDK13, Homo sapiens, UniProt Q14004)

Compound | assay | conditions | remaining binding [%]
CC1CCCN1c1nccc(-c2cnn3ncccc23)n1 (stereo not drawn) | binding | 1 µM | 100
Cc1c[nH]c2nccc(Oc3c(F)cc(Nc4cc(Cl)nc(N)n4)cc3F)c12 | cell-free assay, competition with immobilised ligand | 0.1 µM | 73
CN(c1nccc(-c2cnn3ncccc23)n1)C1CC1 | binding | 1 µM | 100
CC(=O)C1=C(C)N(c2cccc(C(F)(F)F)c2)C(=O)N[C@@H]1c1ccc(C#N)nc1 | cell-free assay, competition with immobilised ligand | 1 µM | 100
O=C(c1ccc(Nc2ncc(Cl)c(-c3ccc(Cl)s3)n2)cc1)N1CCC(N2CCCC2)CC1 | binding, competition with immobilised ligand | 1 µM | 18
CNC(=O)[C@@H]1CC[C@@H](n2c(-c3ccc4cnccc4c3)nc3ccc(C(=O)NCc4cccc(C(N)=O)c4)cc32)C1 | binding, competition with immobilised ligand | 1 µM | 100
CN(C)c1ncc(F)c(-c2cnn3ncccc23)n1 | binding | 1 µM | 96
N#CC1(c2ccccn2)CCN(Cc2cc(C(=O)N3CCCC3)c(=O)n3ccccc23)CC1 | cell-free assay, competition with immobilised ligand | 1 µM | 100
O=C(NCCCN1CCOCC1)c1ccc(Nc2ncc(Cl)c(-c3ccc(Cl)s3)n2)cc1 | binding, competition with immobilised ligand | 1 µM | 34
O=C(Nc1c[nH]nc1C(=O)NC1CCNCC1)c1cc(F)cc(F)c1 | binding, competition with immobilised ligand | 1 µM | 100
O=C(c1ccc(Nc2nccc(-c3cc4ccccc4s3)n2)cc1)N1CCC(N2CCCC2)CC1 | binding, competition with immobilised ligand | 1 µM | 92
O=C(Nc1cccnn1)N1CCC(=Cc2cccc(Oc3ccc(C(F)(F)F)cn3)c2)CC1 | cell-free assay, competition with immobilised ligand | 1 µM | 100
COc1ccnn2ncc(-c3ccnc(N(C)C)n3)c12 | binding | 1 µM | 69
COc1cnc(Nc2cccc(S(N)(=O)=O)c2)nc1N1CCN(c2ccccc2)C(=O)C1 | binding, competition with immobilised ligand | 1 µM | 94
O=C(O)[C@H]1[C@H](Cn2nnc3ccccc3c2=O)CC[C@@H]1C(=O)c1ccc(OCCC2CCOCC2)cc1 | cell-free assay, competition with immobilised ligand | 1 µM | 93
N[C@@H]1CCN(c2nccc(-c3cnn4ncccc34)n2)C1 | binding | 1 µM | 54
CC(=O)c1c(NS(C)(=O)=O)c2cc(-c3ccc(Cl)cc3)c(-c3ccc(Cl)cc3Cl)nc2n(C)c1=O | cell-free assay, competition with immobilised ligand | 1 µM | 96
C[C@H]1CCN(c2nccc(-c3cnn4ncccc34)n2)C1 | binding | 1 µM | 84
